Legend:
[1] = DNS cytotoxicity assay; type: cell-based; settings: human, CEM cells vs Hs-27 cells
How it was run: (§1)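 Suspension cells plated at 10,000/well and exposed 20 h (footnote: 24 h) to graded concentrations in 1% v/v DMSO. Hoechst 33342/PI (1 μg/ml each) added for the final hour, then 3x3-field imaging. Dead cells were double-stained nuclei, DMSO background subtracted. CC50 by linear regression, triplicate. SCI = CC50 non-cancerous / CC50 cancer, using Hs-27 in the table and Hs-27, MCF-10A and CCD-112CoN for Jurkat.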

[2] = test system: CEM; experiment: DNS cytotoxicity assay; type: cell-based; settings: Homo sapiens, CCRF-CEM, 24 h, read-out: Cytotoxic concentration 50% (CC50)
How it was run: as §1

[3] = DNS cytotoxicity assay; type: cell-based; settings: human
How it was run: as §1

[4] = test system: Jurkat; experiment: DNS cytotoxicity assay; type: cell-based; settings: Homo sapiens, Jurkat, 24 h, read-out: Cytotoxic concentration 50% (CC50)
How it was run: as §1

[5] = DNS cytotoxicity assay; type: cell-based; settings: human, Nalm 6 cells vs Hs-27 cells
How it was run: as §1

[6] = test system: Nalm 6; experiment: DNS cytotoxicity assay; type: cell-based; settings: Homo sapiens, NALM-6, 24 h, read-out: Cytotoxic concentration 50% (CC50)
How it was run: as §1

[7] = DNS cytotoxicity assay; type: cell-based; settings: human, Ramos cells vs Hs-27 cells
How it was run: as §1

[8] = test system: Ramos; experiment: DNS cytotoxicity assay; type: cell-based; settings: Homo sapiens, Ramos, 24 h, read-out: Cytotoxic concentration 50% (CC50)
How it was run: as §1

[9] = DNS cytotoxicity assay; type: cell-based; settings: human, CCD-112CoN non-cancerous colon fibroblasts
How it was run: (§2)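 DNS imaging assay. Adherent cells seeded at 5,000/well, incubated 20 h (table footnote says 24 h) with several compound concentrations in 1% v/v DMSO final. Hoechst 33342 and PI (1 μg/ml each, final) added 1 h before imaging 3x3 fields at 20x. Dead cells = Hoechst/PI co-localized nuclei. Values corrected by subtracting the mean % dead of six DMSO wells. CC50 by linear regression, triplicate.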

[10] = DNS cytotoxicity assay; type: cell-based; settings: human, Hs-27 non-cancerous foreskin fibroblasts
How it was run: as §2

[11] = DNS cytotoxicity assay; type: cell-based; settings: human, MCF-10A non-cancerous mammary epithelial cells
How it was run: as §2

[12] = test system: Jurkat cells; experiment: Apoptosis assay via annexin V-FITC/PI staining, Jurkat; type: cell-based, human; settings: 24 h; for apoptosis (phosphatidylserine externalization, annexin V-FITC positive cells): 1 μM, flow cytometry
How it was run: (§3)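 Annexin V-FITC/PI co-staining read by flow cytometry after 24 h exposure. Excitation was at 488 nm, with FITC read on FL1 and PI on FL2. Cells that were PI-positive but annexin-negative were scored as necrotic. Controls were untreated cells, 1% v/v DMSO, 300 μM H2O2, and curcumin and EF-24 at 1 μM. Triplicates; compared with curcumin by Student's t-test.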

[13] = test system: Nalm-6 cells; experiment: Apoptosis assay via annexin V-FITC/PI staining, Nalm-6; type: cell-based, human; settings: 24 h; for apoptosis (phosphatidylserine externalization, annexin V-FITC positive cells): 1 μM, flow cytometry
How it was run: as §3

[14] = test system: Jurkat cells; experiment: Mitochondrial membrane potential assay; type: cell-based, human; settings: 1 μM, 7 h, JC-1, flow cytometry
How it was run: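 Jurkat at 3x10^4 cells per mL per well (24-well) exposed 7 h to 1 μM. JC-1 then added, 30 min at 37 °C, followed by flow cytometry of ~10,000 events. 50 μM CCCP served as depolarization control, with 1% DMSO and untreated controls. Triplicates, t-test vs DMSO.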

[15] = test system: caspase-3/7 in Jurkat cells; experiment: Caspase-3/7 activity assay; type: cell-based, human; settings: 1 μM, 20 h, NucView 488, flow cytometry
How it was run: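 Jurkat seeded at 100 cells/μL (24-well) and treated 20 h with 1 μM. Active caspase-3/7 detected in live cells with the NucView 488 fluorogenic substrate by flow cytometry, ~10,000 events per sample. Positive controls were 2 μg/ml camptothecin and 10 μM curcumin, plus DMSO and untreated controls. Triplicates, t-test vs DMSO.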

[16] = test system: leukemia and lymphoma neoplasms; experiment: DNS cytotoxicity screen at 1 μM, leukemia/lymphoma panel; type: cell-based; settings: human leukemia/lymphoma cell lines
[17] = test system: non-malignant MCF-10A and Hs-27 cell lines; experiment: DNS cytotoxicity screen at 1 μM, non-malignant cells; type: cell-based; settings: 20 h
How it was run: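 Single-concentration DNS screen: 1 μM in 1% v/v DMSO for 20 h. Hoechst 33342 and PI (1 μg/ml each) added 1 h before automated imaging. Percent dead was calculated from co-stained nuclei out of total nuclei per well. Controls were 300 μM H2O2, 1% DMSO and untreated wells. Run in triplicate and shown as heat map.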

For `CCN(CC)CCOc1ccc(C(=O)Oc2ccc(C=C3CN(C)CC(=Cc4ccc(OC(=O)c5ccc(OCCN(CC)CC)cc5)cc4)C3=O)cc2)cc1` [Compound 1, 3,5-bis{4-[4-(2-diethylaminoethoxy)phenylcarbonyloxy]benzylidene}-1-methyl-4-piperidone], the selectivity ratio at 20 h [1] was 8.1, the CC50 [2] was 0.59 ± 0.03 µM and the selectivity ratio at 20 h [3] was > 10. The selectivity ratio at 20 h ([3]; Jurkat cells vs CCD-112CoN cells) was 10.9, the selectivity ratio at 20 h ([3]; Jurkat cells vs Hs-27 cells) was 11.1 and the selectivity ratio at 20 h ([3]; Jurkat cells vs MCF-10A cells) was 36.3. For the same compound, the CC50 [4] was 0.43 ± 0.02 µM, the selectivity ratio at 20 h [5] was 5.6 and the CC50 [6] was 0.86 ± 0.03 µM. For the same compound, the selectivity ratio at 20 h [7] was 6.7, the CC50 [8] was 0.71 ± 0.01 µM and the CC50 at 24 h [9] was 4.68 ± 0.83 µM. The CC50 at 24 h [10] was 4.78 ± 0.03 µM, the CC50 at 24 h [11] was 15.6 ± 0.14 µM and the “apoptosis (phosphatidylserine externalization, annexin V-FITC positive cells)” value (“apoptosis” below) [12] was ~ 70%. The “apoptotic activity as compared with curcumin” value ([12]; both compounds at 1 μM) was 10 fold, the “apoptosis” value [13] was ~ 50% and the “apoptotic activity as compared with curcumin” value ([13]; both compounds at 1 μM) was 22.3 fold. For the same compound, the mitochondrial depolarization [14] was ~ 80%, the “caspase-3/7 activation (active caspase 3/7-positive cells)” value [15] was > 90% and the “in vitro cytotoxic concentration compared with curcumin” value [16] was “approximately ten times more effective than curcumin”. The “toxicity to non-malignant cell lines (heat map)” value [17] was “low toxicity”.
For `COc1cc(/C=C/C(=O)CC(=O)/C=C/c2ccc(O)c(OC)c2)ccc1O` [Curcumin, reference compound], the selectivity ratio at 20 h [1] was 1.4, the CC50 [2] was 10.6 ± 0.06 µM and the selectivity ratio at 20 h ([3]; Jurkat cells vs Hs-27 cells) was 1.4. For the same compound, the CC50 [4] was 10.86 ± 0.04 µM, the selectivity ratio at 20 h [5] was 1.4 and the CC50 [6] was 11 ± 0.2 µM. The selectivity ratio at 20 h [7] was 1.7, the CC50 [8] was 9.25 ± 0.37 µM and the CC50 at 24 h [9] was 15.8 ± 0.13 µM. For the same compound, the CC50 at 24 h [10] was 15.3 ± 0.38 µM, the CC50 at 24 h [11] was 14.1 ± 0.66 µM and the “apoptosis” value [12] was “did not induce significant PS externalization”. For the same compound, the “apoptosis” value [13] was “did not induce significant PS externalization”.

Source: PMC5110259 (Clinical cancer drugs, 2016)
